Experiment [1] in a line: Nitric oxide scavenging activity by naphthylethylenediamine dihydrochloride based Griesse-Ilosavay method. Put shortly: (§1)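 Modified Griess-Ilosavay assay. Test sample in DMSO was mixed with potassium phosphate buffer (10 mM, pH 7.4) and sodium nitroprusside (10 mM stock), then incubated at 25 °C for 150 min to form nitrite. Sulphanilic acid reagent (0.33%) and N-(1-naphthyl)ethylenediamine dihydrochloride (0.1% w/v) were added, and the mixture stood 1–2 min. Absorbance was read at 546 nm against a blank. Ascorbic acid was the positive control and DMSO the blank. IC50 was obtained by […].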
(In general: The Griess reaction detects nitrite, a stable product of nitric oxide.)

The nature of experiment [2]: Nitric oxide scavenging activity by naphthylethylenediamine dihydrochloride based Griesse-Ilosavay method relative to ascorbic acid. Put shortly: as §1

The term IC50 denotes the concentration that gives 50% inhibition. `Cc1ccc(C(c2c(O)[nH]c(=O)[nH]c2=O)c2c(O)[nH]c(=O)[nH]c2=O)cc1` had an IC50 in experiment [1] of 377 µM. Turning to `COc1ccc(C(c2c(O)[nH]c(=O)[nH]c2=O)c2c(O)[nH]c(=O)[nH]c2=O)cc1`, in experiment [1], the half-inhibitory concentration (IC50) was 206 µM.

Turning to `O=c1[nH]c(O)c(C(c2ccc3ccccc3c2)c2c(O)[nH]c(=O)[nH]c2=O)c(=O)[nH]1`, half-maximal inhibition in experiment [1] (IC50) was put at 308 µM. As for `CC1(C)CC(=O)C(C(c2ccccc2)c2c(O)[nH]c(=O)[nH]c2=O)=C(O)C1` (centres undefined), inhibition in experiment [1] was half-maximal at 361 µM (IC50).

Regarding `CC1(C)CC(=O)C(C(c2ccc(C=O)cc2)c2c(O)[nH]c(=O)[nH]c2=O)=C(O)C1` (centres undefined), half-maximal inhibition in experiment [1] (IC50) required 439 µM.

In experiment [1], `Cc1ccc(C(c2c(O)n(C)c(=O)n(C)c2=O)c2c(O)n(C)c(=O)n(C)c2=O)cc1` showed an IC50 of 230 µM. On to `Cn1c(O)c(C(C2=C(O)CC(C)(C)CC2=O)c2ccccc2)c(=O)n(C)c1=O` (centres undefined), for which, in experiment [1], the IC50 stood at 290 µM.

Consider `Cn1c(O)c(C(c2ccc(O)cc2)c2c(O)n(C)c(=O)n(C)c2=O)c(=O)n(C)c1=O`, for which the 50% inhibitory concentration (IC50) in experiment [1] was determined as 310 µM. In experiment [1], `Cn1c(O)c(C(c2ccc(Cl)cc2)c2c(O)n(C)c(=O)n(C)c2=O)c(=O)n(C)c1=O` registered an IC50 of 75 µM.

In experiment [1], `Cc1ccc(C(C2=C(O)CC(C)(C)CC2=O)c2c(O)[nH]c(=O)[nH]c2=O)cc1` (centres undefined) displayed a half-inhibitory concentration (IC50) of 432 µM.

`Cn1c(O)c(C(c2ccc([N+](=O)[O-])cc2)c2c(O)n(C)c(=O)n(C)c2=O)c(=O)n(C)c1=O` registered an IC50 in experiment [1] of 69 µM. The compound `Cn1c(O)c(C(C2=C(O)CC(C)(C)CC2=O)c2ccc(C=O)cc2)c(=O)n(C)c1=O` (centres undefined) had an IC50 in experiment [1] of 380 µM. On the same count and under the same terms, as for `CC1(C)CC(=O)C(C(C2=C(O)CC(C)(C)CC2=O)c2ccc([N+](=O)[O-])cc2)=C(O)C1`, the figure is 281 µM; as for `Cn1c(O)c(C(c2ccc(C=O)cc2)c2c(O)n(C)c(=O)n(C)c2=O)c(=O)n(C)c1=O`, 113 µM. Compound `O=Cc1ccc(C(c2c(O)[nH]c(=O)[nH]c2=O)c2c(O)[nH]c(=O)[nH]c2=O)cc1` showed an IC50 in experiment [1] of 330 µM. On the same count and under the same terms, as for `O=C1O[C@H]([C@@H](O)CO)C(O)=C1O` [ASCORBIC ACID], the figure is 618 µM; as for `COc1ccc(C(c2c(O)n(C)c(=O)n(C)c2=O)c2c(O)n(C)c(=O)n(C)c2=O)cc1`, 234 µM. Take `Cn1c(O)c(C(C2=C(O)CC(C)(C)CC2=O)c2ccc([N+](=O)[O-])cc2)c(=O)n(C)c1=O` (centres undefined): half-maximal inhibition in experiment [1] (IC50) was put at 466 µM. `Cn1c(O)c(C(C2=C(O)CC(C)(C)CC2=O)c2ccc(Cl)cc2Cl)c(=O)n(C)c1=O` (centres undefined): in experiment [2], the Ratio IC50 is 500. The compound further displayed an IC50 in experiment [1] of 175 µM. The compound `O=c1[nH]c(O)c(C(c2ccc(Cl)cc2)c2c(O)[nH]c(=O)[nH]c2=O)c(=O)[nH]1` came in with an IC50 in experiment [1] of 304 µM. Turning to `Cc1cccc(C(c2c(O)n(C)c(=O)n(C)c2=O)c2c(O)n(C)c(=O)n(C)c2=O)c1`, the IC50 in experiment [1] came out at 174 µM. `Cn1c(O)c(C(c2cccc(Br)c2)c2c(O)n(C)c(=O)n(C)c2=O)c(=O)n(C)c1=O`: the midpoint of inhibition in experiment [1], the IC50, lay at 70.1 µM.

As for `Cn1c(O)c(C(c2ccc3ccccc3c2)c2c(O)n(C)c(=O)n(C)c2=O)c(=O)n(C)c1=O`, the IC50 in experiment [1] was found to be 79.1 µM.

The record behind these values is ChEMBL document CHEMBL3352396, “Zwitterionic pyrimidinium adducts as antioxidants with therapeutic potential as nitric oxide scavenger” (Eur J Med Chem, 2014).
